Assay [1] has as its system NSCLC. Description: Growth inhibition of human NSCLC cells after 48 hrs. Format: functional.
The nature of assay [2]: Growth inhibition of human leukemia cells after 48 hrs. Format: functional. As to conditions: Leukemia cell; for CC50: read-out: LC50 (the source's name).
In assay [3] the test system is MCF7. The assay is described as follows: Antiproliferative activity against human MCF7 cells assessed as increase in tumor suppressor p53 expression at 5 uM after 20 hrs by Western blotting. Format: functional. The gist of the method: (§1)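 MCF-7 cells in RPMI 1640 with 10% FBS and 2 mM L-glutamine at 37°C, 5% CO2, plated at 2×10^4 cells/cm2. Compound added 24 h later to 5 μM (DMSO vehicle in controls) for 20 h. Lysed in HEPES pH 7.5 buffer with DTT, EDTA, CHAPS, Triton X-100 and protease inhibitors, then freeze-thawed twice. SDS-PAGE at 80 μg protein/lane and immunoblotting for total and phospho ERK1/2 and Akt, p53 and p21, with β-actin. Densitometry used for quantitation.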
A general note: In western blotting, separated proteins are transferred to a membrane and probed.

A short description of assay [4]: Growth inhibition of human renal cancer cells after 48 hrs. The following applies: Cancer cell lines; for CC50: read-out: LC50 (the source's name). Format: functional.
Assay [5] in a line: Growth inhibition of human CNS cancer cells after 48 hrs. Format: functional. As to conditions: Cancer cell lines; for CC50: read-out: LC50 (the source's name).
The nature of assay [6]: Growth inhibition of human prostate cancer cells after 48 hrs. The following applies: Cancer cell lines; for CC50: read-out: LC50 (the source's name). Format: functional.
The nature of assay [7]: Growth inhibition of human breast cancer cells after 48 hrs. The assay is classed as functional. The following applies: Cancer cell lines; for CC50: read-out: LC50 (the source's name).
The nature of assay [8]: Growth inhibition of human Ovarian cancer cells after 48 hrs. Format: functional. As to conditions: Cancer cell lines; for CC50: read-out: LC50 (the source's name).
The nature of assay [9]: Growth inhibition of human colon cancer cells after 48 hrs. The assay is classed as functional. The following applies: Cancer cell lines; for CC50: read-out: LC50 (the source's name).
Assay [10] is described as follows: Growth inhibition of human melanoma cells after 48 hrs. Format: functional. The following applies: Melanoma cell; for CC50: read-out: LC50 (the source's name).
The subject of assay [11] is MCF7. Description: Cell cycle arrest in human MCF7 cells assessed as accumulation at G2/M phase at 200 nM after 24 to 48 hrs. Format: functional, cell-based. The method, boiled down:
(§2)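 MCF-7 cells plated at 2×10^4 cells/cm2 and exposed to 200 nM compound for 24 and 48 h; DMSO-treated controls. Cells detached with trypsin/EDTA and washed in PBS. Stained 30 min at room temperature in the dark with 50 μg/mL propidium iodide, 10 μg/mL RNase, 0.01% NP-40 and 0.1% sodium citrate. DNA content read by flow cytometry. Means ± s.e.m. of three determinations.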

Assay [12] deals with MCF7. Description: Growth inhibition of human MCF7 cells at 200 nM after 48 hrs by trypan blue exclusion cell counting.
Assay [13] has as its target RAC-alpha serine/threonine-protein kinase (Homo sapiens) (UniProt P31749). Description: Inhibition of AKT phosphorylation in human MCF7 cells assessed as p-AKT level at 5 uM after 20 hrs by Western blotting. Format: cell-based. The gist of the method: as §1
Assay [14] relates to MCF7. The assay is described as follows: Cell cycle arrest in human MCF7 cells assessed as accumulation at subG1 phase at 200 nM after 24 to 48 hrs. Format: functional, cell-based. The method, boiled down: as §2
The test system of assay [15] is MCF7. Description: Antiproliferative activity against human MCF7 cells assessed as increase in tumor suppressor p21 expression at 5 uM after 20 hrs by Western blotting. The assay is classed as functional. As to conditions: in the assay text read “24 hrs” for “20 hrs”.
In assay [16] the test system is MCF7. The assay is described as follows: Induction of apoptosis in human MCF7 cells assessed as Bax accumulation by immunofluorescence microscopy. Format: functional, cell-based. The method, boiled down:
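MCF-7 cells seeded on glass coverslips at 1×10^4 cells/cm2 and treated with 5 μM for 24 h. Fixed in 3% paraformaldehyde, washed in glycine and permeabilized in ice-cold 70% ethanol. Stained with mouse anti-Bax for 1 h at room temperature, then FITC anti-mouse IgG, with propidium iodide as nuclear counterstain. Imaged by confocal microscopy with excitation at 488 and 568 nm. Three experiments.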

Each structure is given as a SMILES string. Calls of active or inactive are those of the source. The calls are words filed in the database; no cut-off is given here.

RAC-alpha serine/threonine-protein kinase (Homo sapiens), sequence (P31749 whole entry): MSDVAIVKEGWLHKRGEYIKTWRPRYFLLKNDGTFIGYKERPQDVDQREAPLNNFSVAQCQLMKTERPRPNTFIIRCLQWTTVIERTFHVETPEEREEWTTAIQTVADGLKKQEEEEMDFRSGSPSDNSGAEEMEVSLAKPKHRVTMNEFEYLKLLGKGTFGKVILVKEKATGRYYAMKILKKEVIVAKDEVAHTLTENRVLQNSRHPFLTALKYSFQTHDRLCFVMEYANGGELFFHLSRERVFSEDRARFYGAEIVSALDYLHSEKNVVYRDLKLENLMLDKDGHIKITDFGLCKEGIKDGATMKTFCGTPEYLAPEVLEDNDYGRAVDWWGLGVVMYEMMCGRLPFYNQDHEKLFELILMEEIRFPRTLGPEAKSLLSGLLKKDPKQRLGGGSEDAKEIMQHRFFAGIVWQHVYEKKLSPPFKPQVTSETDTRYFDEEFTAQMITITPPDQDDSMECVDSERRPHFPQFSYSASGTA

As usually defined, the GI50 is the concentration at which growth is held to half of that of the control. A high value points to lower sensitivity of the cells. In general, LC50 refers to the concentration lethal to half of the exposed cells or organisms. A higher LC50 goes with a less lethal substance. On to `COc1cc2c(cc1C)N(C)C(=O)/C2=C/c1c(Cl)[nH]c2ccccc12`, for which the GI50 in [1] is 0.58 µM; in [2], 0.26 µM; in assay [4], 0.62 µM; in [5], 0.32 µM; in assay [6], 0.32 µM; in assay [7], 0.3 µM. Moreover, the GI50 in assay [8] is 0.6 µM; in [9], 0.37 µM; in assay [10], 0.71 µM. In addition, the LC50 in assay [1] was 57.5 µM. The CC50 came out at 69.2 µM in assay [2]; 56.2 µM in assay [4]; 47.9 µM in assay [5]; 69.2 µM in assay [6]; 57.5 µM in [7]; 61.7 µM in assay [8]. In addition, the CC50 in assay [9] turned out to be 46.8 µM; in assay [10], 51.3 µM. Also, in assay [3], the outcome was Active.
One may read the TGI as the concentration at which net growth stops. Low values mean more potent growth arrest, high ones less potent growth arrest. Consider `COc1cc2c(/C=C3/C(=O)Nc4cc(Cl)ccc43)c(Cl)n(C)c2cc1C`, for which the 50% growth inhibitory concentration (GI50) in [1] worked out at 0.07 µM; in [2] it was 0.02 µM; in assay [4] it was 0.04 µM; in assay [5], 0.02 µM; in [6], 0.02 µM; in [7], 0.05 µM. Also, the GI50 in assay [8] is 0.03 µM; in assay [9], 0.02 µM; in [10], 0.02 µM. The LC50 in [1] was found to be 93.3 µM. In addition, the CC50 was 39.8 µM in assay [2]; 70.8 µM in assay [4]; 23.4 µM in assay [5]; 21.4 µM in [6]; 72.4 µM in assay [7]; 52.5 µM in [8]. Besides, the CC50 turned out to be 25.1 µM in assay [9] and 50.1 µM in assay [10]. Also, the result in assay [3], in [11], in assay [12], in assay [13], in [14] and in assay [16] was Active. Besides, in [3] (in the assay text read “after 24 hrs” for “after 20 hrs”), the “fold change (FC)” value turned out to be 3. In assay [6], this compound yielded a total growth inhibition concentration (TGI) of 3.02 µM. For the same compound, the Activity in [15] came out at 90%.
Consider `COc1cc2c(cc1C)N(C)C(=O)/C2=C/c1c(Cl)n(C)c2cc(C)c(OC)cc12`, for which the GI50 was 19.5 µM in assay [1]; 6.92 µM in assay [2]; 15.8 µM in [4]; 10.5 µM in assay [5]; 35.5 µM in assay [6]; 6.76 µM in assay [7]. The 50% growth inhibitory concentration (GI50) was determined as 18.6 µM in assay [8], 20.4 µM in assay [9] and 16.2 µM in assay [10]. The LC50 in [1] is 93.3 µM. Also, the CC50 in [4] was 77.6 µM; in assay [5], 61.7 µM; in assay [7], 83.2 µM; in [8] it was 89.1 µM; in assay [9], 97.7 µM.
For the compound `COc1cc2c(cc1C)NC(=O)/C2=C/c1c[nH]c2ccccc12`, the GI50 in assay [1] stood at 13.5 µM; in assay [2], 8.71 µM; in assay [4] it was 11.5 µM; in assay [5] it was 10 µM; in assay [6], 13.8 µM; in assay [7], 11.8 µM. The GI50 in assay [8] amounted to 12.6 µM; in assay [9] it was 8.13 µM; in assay [10], 13.2 µM. The LC50 in assay [1] was found to be 89.1 µM. Moreover, the TGI was found to be 43.6 µM in assay [1]; 55 µM in assay [2]; 38 µM in [4]; 33.9 µM in assay [5]; 36.3 µM in assay [6]; 40.7 µM in [7]. Further, the TGI in assay [8] stood at 45.7 µM; in [9], 52.5 µM; in [10] it was 37.1 µM. In addition, the CC50 in assay [4] came out at 85.1 µM; in [5] it was 95.5 µM; in assay [6], 91.2 µM; in assay [7], 91.2 µM; in assay [8], 97.7 µM; in assay [9] it was 95.5 µM. The CC50 in [10] was 81.3 µM.
